Measurements: ChEMBL document CHEMBL4837261, “Optimization of TopoIV Potency, ADMET Properties, and hERG Inhibition of 5-Amino-1,3-dioxane-Linked Novel Bacterial Topoisomerase Inhibitors: Identification of a Lead with In Vivo Efficacy against MRSA” (J Med Chem, 2021)
≈ marks a conversion by molar mass, not a printed value. Calls of active or inactive are those of the source. No cut-off for these calls is given here.

Legend:
Staphylococcus aureus [1] = experiment: Antibacterial activity against Staphylococcus aureus ATCC 29213 by CLSI method; assay type: functional
Staphylococcus aureus [2] = experiment: Antibacterial activity against methicillin-resistant Staphylococcus aureus USA300 by CLSI method; assay type: functional
Staphylococcus aureus [3] = experiment: Antibacterial activity against cystic fibrosis isolate Staphylococcus aureus by CLSI method; assay type: functional
Staphylococcus aureus [4] = experiment: Antibacterial activity against Staphylococcus aureus by CLSI method; assay type: functional
How it was run: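 MICs were determined by broth microdilution per CLSI guidelines, in triplicate at minimum. Strains were S. aureus ATCC 29213, MRSA USA300 and a cystic fibrosis respiratory isolate, and ranges are given where seen.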

Enterococcus sp. = experiment: Antibacterial activity against Enterococcus sp. by CLSI method; assay type: functional
Streptococcus pneumoniae = experiment: Antibacterial activity against Streptococcus pneumoniae by CLSI method; assay type: functional
Acinetobacter baumannii = experiment: Antibacterial activity against Acinetobacter baumannii by CLSI method; assay type: functional
Bacillus anthracis = experiment: Antibacterial activity against Bacillus anthracis by CLSI method; assay type: functional
DNA gyrase [5] = biological target: DNA gyrase (Staphylococcus aureus, UniProt P0A0K8+P20831); experiment: Inhibition of Staphylococcus aureus Gyrase supercoiling activity assessed as reduction in supercoiling pBR322 DNA by measuring relaxation by bromophenol blue staining based TAE gel method; assay type: protein-complex assay
Topoisomerase IV = Topoisomerase IV (Staphylococcus aureus, UniProt P0C1S7+P0C1U9); experiment: Inhibition of Staphylococcus aureus topoisomerase IV decatenation activity using kDNA as substrate by ethidium bromide/bromophenol blue staining based agarose gel electrophoresis analysis; assay type: protein-complex assay
DNA gyrase [6] = biological target: DNA gyrase (Staphylococcus aureus, UniProt P0A0K8+P20831, D83N); experiment: Inhibition of Staphylococcus aureus DNA Gyrase D83N mutant assessed as reduction in supercoiling pBR322 DNA by measuring relaxation by bromophenol blue staining based TAE gel method
Staphylococcus aureus [7] = experiment: Antibacterial activity against Staphylococcus aureus 3527 by CLSI method; assay type: functional
Staphylococcus aureus [8] = experiment: Antibacterial activity against Staphylococcus aureus harbouring GyrA D83N mutant by CLSI method; assay type: functional
[9] = Growth inhibition of human K/VP.5 cells incubated for 48 hrs by NBTI cell counting analysis; assay type: functional; conditions: K562, 48 h
K562 = experiment: Growth inhibition of log-phase human K562 cells incubated for 48 hrs by NBTI cell counting analysis; assay type: functional, cell-based
Streptococcus pyogenes = experiment: Antibacterial activity against Streptococcus pyogenes isolates by CLSI method; assay type: functional
[10] = Metabolic stability in CD1 mouse liver microsomes assessed as intrinsic clearance at 2 uM measured up to 120 mins by LC-MS/MS analysis; assay type: ADME, Microsome; conditions: 2 h
[11] = Metabolic stability in CD1 mouse liver microsomes assessed as half life at 2 uM measured up to 120 mins by LC-MS/MS analysis; assay type: ADME, Microsome
[12] = biological target: Voltage-gated inwardly rectifying potassium channel KCNH2 (Homo sapiens, UniProt Q12809); experiment: Inhibition of human ERG
Sequence of Voltage-gated inwardly rectifying potassium channel KCNH2 (Q12809 whole entry): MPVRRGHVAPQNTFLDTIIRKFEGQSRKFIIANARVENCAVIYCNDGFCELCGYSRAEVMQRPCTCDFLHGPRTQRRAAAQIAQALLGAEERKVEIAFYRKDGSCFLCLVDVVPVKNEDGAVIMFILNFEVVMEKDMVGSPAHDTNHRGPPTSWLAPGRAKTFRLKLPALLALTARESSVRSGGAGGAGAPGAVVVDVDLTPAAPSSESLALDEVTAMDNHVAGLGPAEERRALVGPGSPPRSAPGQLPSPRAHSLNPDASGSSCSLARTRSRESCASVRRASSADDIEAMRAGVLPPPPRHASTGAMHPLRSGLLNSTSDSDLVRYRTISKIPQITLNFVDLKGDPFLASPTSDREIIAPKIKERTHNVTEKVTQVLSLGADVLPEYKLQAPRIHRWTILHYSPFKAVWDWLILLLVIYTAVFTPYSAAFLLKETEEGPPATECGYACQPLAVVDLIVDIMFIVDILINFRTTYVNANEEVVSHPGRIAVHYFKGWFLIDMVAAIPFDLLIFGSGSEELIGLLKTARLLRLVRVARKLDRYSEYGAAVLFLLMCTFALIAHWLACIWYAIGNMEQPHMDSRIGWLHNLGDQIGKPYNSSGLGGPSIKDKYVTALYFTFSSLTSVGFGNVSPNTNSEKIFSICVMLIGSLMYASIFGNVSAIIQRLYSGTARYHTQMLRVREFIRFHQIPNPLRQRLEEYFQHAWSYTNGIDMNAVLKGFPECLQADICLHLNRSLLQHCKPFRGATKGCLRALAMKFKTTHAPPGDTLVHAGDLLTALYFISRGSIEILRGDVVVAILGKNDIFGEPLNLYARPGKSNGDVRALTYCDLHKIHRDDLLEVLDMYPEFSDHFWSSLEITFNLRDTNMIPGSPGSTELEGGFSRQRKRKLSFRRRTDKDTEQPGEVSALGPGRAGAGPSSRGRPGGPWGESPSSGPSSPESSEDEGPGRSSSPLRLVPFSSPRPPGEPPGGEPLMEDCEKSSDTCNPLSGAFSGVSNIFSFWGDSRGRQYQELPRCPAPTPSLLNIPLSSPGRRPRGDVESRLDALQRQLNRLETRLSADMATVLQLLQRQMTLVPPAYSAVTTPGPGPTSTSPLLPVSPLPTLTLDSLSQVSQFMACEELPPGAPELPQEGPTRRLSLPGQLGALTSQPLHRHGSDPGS
How it was run: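 hERG channel inhibition was measured on the IonWorks Barracuda automated patch system. IC50 came from eight-point concentration–response curves with four replicates per concentration.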

[13] = biological target: T1, DNA gyrase (Staphylococcus aureus) (UniProt P0A0K8+P20831); experiment: Inhibition of Staphylococcus aureus DNA Gyrase assessed as reduction in supercoiling pBR322 DNA by measuring induction of single strand breaks at 100 uM by ethidium bromide staining based agarose gel electrophoresis; assay type: protein-complex assay
[14] = biological target: T1, DNA gyrase (Staphylococcus aureus); experiment: Inhibition of Staphylococcus aureus DNA Gyrase assessed as reduction in supercoiling pBR322 DNA by measuring induction of double strand breaks at 200 uM by ethidium bromide staining based agarose gel electrophoresis; assay type: protein-complex assay
[15] = Half life in ICR (CD-1) mouse at 10 mg/kg, iv measured up to 1440 mins by LC-MS/MS analysis; assay type: ADME, organism-based; conditions: in vivo
How it was run: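 Male ICR (CD-1) mice, 22 ± 2 g, given the free base in DMSO/Solutol HS-15/0.9% NaCl (5/5/90, v/v/v), IV at 10 mg/kg or PO at 50 mg/kg; 24 mice per route, three per timepoint. Plasma was taken by cardiac puncture at 3–1440 min (IV) or 10–1440 min (PO), measured by LC-MS/MS, and parameters were derived by noncompartmental analysis.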

Compound | MIC (Staphylococcus aureus [1]) [µg/mL] | MIC (Staphylococcus aureus [2]) [µg/mL] | MIC (Staphylococcus aureus [3]) [µg/mL] | IC50 (DNA gyrase [5]) [nM] | IC50 (Topoisomerase IV) [nM] | MIC (Staphylococcus aureus [7]) [µg/mL] | MIC (Staphylococcus aureus [8]) [µg/mL] | IC50 [9] [nM] | other results
COc1ccc2ncc(F)c(C[C@H](O)[C@H]3OC[C@H](NCc4cc5c(cn4)OCCO5)CO3)c2n1 | 0.125 (≈ 0.265 µM) | ≤ 0.25 | 0.125 (≈ 0.265 µM) | 39 | 1300 | 0.25 (≈ 0.529 µM) | 4 (≈ 8.47 µM) | 145000 | MIC50 (Staphylococcus aureus [4]): 0.25 µg/mL (≈ 0.529 µM); MIC50 (Enterococcus sp.): 0.12 µg/mL (≈ 0.254 µM); MIC50 (Streptococcus pneumoniae): 0.5 µg/mL (≈ 1.06 µM); MIC50 (Acinetobacter baumannii): 64 µg/mL (≈ 135 µM); MIC50 (Bacillus anthracis): 2 µg/mL (≈ 4.23 µM); MIC90 (Bacillus anthracis): 8 µg/mL (≈ 16.9 µM); IC50 (DNA gyrase [6]): 13000 nM
COc1ccc2ncc(F)c(C(O)C[C@H]3OC[C@H](NCc4ccc5c(n4)NC(=O)CO5)CO3)c2c1 (mixture of isomers) | 0.5 (≈ 1.03 µM) | 0.25 (≈ 0.516 µM) | 0.5 (≈ 1.03 µM) | 520 | 2600 | ≤ 0.5 | 4 (≈ 8.26 µM) | > 50000 | IC50 (K562; k562): Not Active
C[C@H]1COc2c(N3CCN(C)CC3)c(F)cc3c(=O)c(C(=O)O)cn1c23.C[C@H]1COc2c(N3CCN(C)CC3)c(F)cc3c(=O)c(C(=O)O)cn1c23.O [LEVOFLOXACIN] |  |  |  |  |  |  |  |  | MIC50 (Streptococcus pyogenes): 8 µg/mL; MIC90 (Streptococcus pyogenes): 64 µg/mL
COc1ccc2ncc(F)c(C(O)C[C@H]3OC[C@H](NCc4ccc5c(n4)NC(=O)CS5)CO3)c2c1 (mixture of isomers) | 0.25 (≈ 0.499 µM) | 0.25 (≈ 0.499 µM) | 0.5 (≈ 0.999 µM) | 330 | 1500 | ≤ 0.25 | 4 (≈ 7.99 µM) | > 50000 | IC50 (K562; Homo sapiens, K562, 48 h, read-out: IC50): 56000 nM
COc1ccc2ncc(F)c(CC[C@H]3OC[C@H](NCc4ccc5c(c4)OCCO5)CO3)c2n1 |  |  |  |  |  |  |  |  | intrinsic clearance (CLint) [10]: 2240 µL/min/mg; half-life at 2 µM [11]: 2.43 min; IC50 [12]: 23000 nM
O=C(O)c1cn(C2CC2)c2cc(N3CCNCC3)c(F)cc2c1=O |  |  |  |  |  |  |  |  | Activity [13]: Active; Activity [14]: Active
COc1ccc2ncc(F)c(C[C@H](O)[C@@H]3CC[C@@H](NCc4cc5c(nn4)OCCS5)CO3)c2n1 |  |  |  |  |  |  |  |  | half-life [15]: 18.6 min
